Tested on: Fibroblast
Experiment: Multiplex assay against human fibroblast
Format: toxicity, cell-based
Outline: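 Live cells were stained at seeding with Hoechst33342, BioTracker Green Microtubule Cytoskeleton Dye, MitoTracker Red and Annexin V Alexa Fluor 680, then imaged on a CQ1 microscope at 37°C and 5% CO2 after compound addition. CellPathfinder machine-learning gating split cells into Hoechst high-intensity objects or normal cells. Normal cells were split into healthy, pyknosed or fragmented nuclei, and pyknosed cells into mitotic or apoptotic. Tubulin, mitochondrial-mass and membrane-permeability phenotypes are per cents of healthy-nucleus cells.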

[1] = 12 h, 1 µM, compound concentration 1 uM, replicate 1
[2] = 12 h, 1 µM, compound concentration 1 uM, replicate 2
[3] = 12 h, 10 µM, compound concentration 10 uM, replicate 1
[4] = 12 h, 10 µM, compound concentration 10 uM, replicate 2
[5] = 24 h, 1 µM, compound concentration 1 uM, replicate 1
[6] = 24 h, 1 µM, compound concentration 1 uM, replicate 2
[7] = 24 h, 10 µM, compound concentration 10 uM, replicate 1
[8] = 24 h, 10 µM, compound concentration 10 uM, replicate 2
[9] = 48 h, 1 µM, compound concentration 1 uM, replicate 1
[10] = 48 h, 1 µM, compound concentration 1 uM, replicate 2
[11] = 48 h, 10 µM, compound concentration 10 uM, replicate 1
[12] = 48 h, 10 µM, compound concentration 10 uM, replicate 2

SMILES: Cc1ccc(C)c(Oc2ccncc2C(=O)N2CCN(C3CC3)c3ccccc32)c1
- Population Apoptotic (%) [1]: 75%
- Population Fragmented Nuclei (%) [1]: 20%
- Population Healthy Nuclei (%) [1]: 58%
- Population Hoechst High Intensity Objects (%) [1]: 13%
- Population Normal (%) [1]: 86%
- Total Cell Count [1]: 90
- Population Apoptotic (%) [2]: 66%
- Population Healthy Nuclei (%) [2]: 75%
- Population Hoechst High Intensity Objects (%) [2]: 10%
- Population Normal (%) [2]: 89%
- Total Cell Count [2]: 73
- Population Apoptotic (%) [3]: 59%
- Population Fragmented Nuclei (%) [3]: 27%
- Population Healthy Nuclei (%) [3]: 43%
- Population Hoechst High Intensity Objects (%) [3]: 10%
- Population Normal (%) [3]: 89%
- Total Cell Count [3]: 178
- Population Apoptotic (%) [4]: 33%
- Population Fragmented Nuclei (%) [4]: 6%
- Population Healthy Nuclei (%) [4]: 72%
- Population Hoechst High Intensity Objects (%) [4]: 3%
- Population Normal (%) [4]: 96%
- Total Cell Count [4]: 59
- Population Apoptotic (%) [5]: 52%
- Population Fragmented Nuclei (%) [5]: 19%
- Population Healthy Nuclei (%) [5]: 56%
- Population Hoechst High Intensity Objects (%) [5]: 19%
- Population Normal (%) [5]: 80%
- Total Cell Count [5]: 88
- Population Apoptotic (%) [6]: 42%
- Population Fragmented Nuclei (%) [6]: 27%
- Population Healthy Nuclei (%) [6]: 60%
- Population Hoechst High Intensity Objects (%) [6]: 6%
- Population Normal (%) [6]: 93%
- Total Cell Count [6]: 71
- Population Apoptotic (%) [7]: 55%
- Population Fragmented Nuclei (%) [7]: 26%
- Population Healthy Nuclei (%) [7]: 51%
- Population Hoechst High Intensity Objects (%) [7]: 6%
- Population Normal (%) [7]: 93%
- Total Cell Count [7]: 189
- Population Apoptotic (%) [8]: 53%
- Population Healthy Nuclei (%) [8]: 66%
- Population Hoechst High Intensity Objects (%) [8]: 7%
- Population Normal (%) [8]: 92%
- Total Cell Count [8]: 65
- Population Apoptotic (%) [9]: 80%
- Population Fragmented Nuclei (%) [9]: 23%
- Population Healthy Nuclei (%) [9]: 57%
- Population Hoechst High Intensity Objects (%) [9]: 11%
- Population Normal (%) [9]: 88%
- Total Cell Count [9]: 87
- Population Apoptotic (%) [10]: 50%
- Population Fragmented Nuclei (%) [10]: 24%
- Population Healthy Nuclei (%) [10]: 72%
- Population Normal (%) [10]: 84%
- Total Cell Count [10]: 91
- Population Apoptotic (%) [11]: 66%
- Population Fragmented Nuclei (%) [11]: 40%
- Population Healthy Nuclei (%) [11]: 52%
- Population Hoechst High Intensity Objects (%) [11]: 9%
- Population Normal (%) [11]: 91%
- Total Cell Count [11]: 211
- Population Apoptotic (%) [12]: 25%
- Population Fragmented Nuclei (%) [12]: 42%
- Population Healthy Nuclei (%) [12]: 54%
- Population Hoechst High Intensity Objects (%) [12]: 7%
- Population Normal (%) [12]: 92%
- Total Cell Count [12]: 159

Source: ChEMBL document CHEMBL4689842, “EUbOPEN Chemogenomics Library wave 1” (2021)
